KCC2 mod: KCC2 cotransporter modulators, thallium flux, primary screen, cell-based, HEK293 KCC2, FluoZin-2 fluorescence, MLSMR; Solute carrier family 12 member 5 (Homo sapiens), Q9H2X9; KCC2 cells, thallium flux FluoZin-2 fluorescence; hit rate 2.2% among 190,000; B-score of Tl+ flux slope (higher = more flux/activation; lower = inhibition) at 10 µM;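 active = thallium flux slope and its plate-corrected score both differing from the plate sample mean at a set confidence after two filtering rounds, in either direction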;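 note: slope of fluorescence scaled to starting intensity during 10 to 20 s after thallium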
MT stabilize HCS: microtubule stabilizers in HeLa cells, primary screen, imaging, high-content imaging; HeLa tubulin immunostaining HCS, 24 h; share of cells brighter than vehicle mean+2SD; % tubulin-high responders, % at 10 µM; hit rate 0.83% among 200,000; AID 2205, 2009;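 active = plate Z-score above 3 for both tubulin-high and condensed-nucleus cell shares, with cell loss under 80%, at 10 µM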;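 note: anti alpha tubulin signal scored within the nucleus-defined area of each cell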
bCat nuc transl: modulators of beta-catenin nuclear translocation, primary screen, imaging, HeLa cells, immunofluorescence, high-content. hit rate 0.3% among 190,000. nuclear translocation activity, % at 5 µM;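 active = nuclear translocation activity above 50% at 5 µM, with a well cell count of 50 or more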;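 note: per-cell ratio of nuclear to cytoplasmic median beta-catenin stain intensity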
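Read-out: Nuclear/cytoplasmic beta-catenin signal ratio, % activation | Assay system: Human HeLa cell line | Times: 24 h compound exposure at 37°C, 5% CO2 | Signal: Fluorescence imaging of beta-catenin antibody stain plus DAPI | Dosing: 5 µM primary, 0.02–20 µM confirmation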
ROMK primary: ROMK potassium channel modulators, primary screen, cell-based, thallium flux, MLSMR library; ATP-sensitive inward rectifier potassium channel 1 (Homo sapiens), P48048; Tet-inducible ROMK, thallium flux fluorescence; actives lie on both sides; B-score at 10 µM; hit rate 2% among 130,000; AID 1918, 2009;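 active = signal ratio slope over the read window, or its plate-corrected B-score, at least 3 SD from the plate mean, either direction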;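 note: B-score of the F/F0 ratio slope over 7 to 12 s after thallium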
Target sequence (P48048 whole entry, looked up): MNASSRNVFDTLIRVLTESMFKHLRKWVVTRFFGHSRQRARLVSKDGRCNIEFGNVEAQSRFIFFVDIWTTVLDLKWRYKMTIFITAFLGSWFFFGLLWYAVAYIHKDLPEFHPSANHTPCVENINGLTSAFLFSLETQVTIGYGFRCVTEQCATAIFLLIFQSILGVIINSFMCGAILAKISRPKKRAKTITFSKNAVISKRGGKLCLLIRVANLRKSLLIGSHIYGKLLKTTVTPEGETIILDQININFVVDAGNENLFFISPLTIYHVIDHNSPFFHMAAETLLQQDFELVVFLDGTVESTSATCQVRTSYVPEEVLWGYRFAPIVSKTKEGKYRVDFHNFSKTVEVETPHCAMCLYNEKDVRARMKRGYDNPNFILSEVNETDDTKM
Redox H2O2 prof: compounds producing H2O2 with reducing agent – biochemical, NIH compound library profiling, artefact control for MLSCN library redox annotation, primary screen; DTT-dependent redox cycling H2O2, phenol red/HRP absorbance; 100% = 100 µM peroxide control, 0% = buffer; activation, % at 10 µM; hit rate 0.03% among 200,000; AID 878, 2007;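 active = activation of at least 50% relative to the plate's high and low controls in the primary single-dose screen; inactive = activation below 50%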;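 note: compound incubated with DTT at 0.8 mM final as the reducing agent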
Each line names hits and unclear results; the compound was inactive in the other large screens. This is a sample that favours compounds with a hit; in the whole collection about 3.7% have one here.

CC(C)c1ccc(/C=N/NC(=O)c2cccc(Cl)c2)cc1	MT stabilize HCS 23 (no result: bCat nuc transl)
CCCCNC(=O)CNC(=O)c1cccs1	none (no result: ROMK primary)
C=C(C)C1CC=C(C)/C(=N/NC(=S)Nc2ccccc2)C1 (configuration not stated)	KCC2 mod 6.5
CC(=O)NC1=NN(C(C)=O)C(c2ccccn2)S1 (configuration not stated)	none
COc1ccc(OCCN2C(=O)NC3(CCc4ccccc4C3)C2=O)cc1 (configuration not stated)	none (no result: ROMK primary)
CSc1cccc(-n2cc(-c3ccc4c(c3)OCO4)[nH]c2=O)c1	MT stabilize HCS 19, bCat nuc transl 162 (no result: ROMK primary)
COc1ccc(Nc2oc(COc3ccc(Cl)cc3)nc2C#N)cc1	none (no result: KCC2 mod, bCat nuc transl, ROMK primary)
CN1Cc2cc(C(=O)c3cc(Cl)cc(CSc4ncccn4)c3O)cnc2NC1=O	MT stabilize HCS 20.1, bCat nuc transl 67.1 (no result: ROMK primary)
Cc1ccc(Nc2nc(N)nc(CCl)n2)c(C)c1	none (no result: MT stabilize HCS, ROMK primary, Redox H2O2 prof)
Cc1cccc(C)c1NC(=O)NN=C1CCCCC1	none (no result: MT stabilize HCS, ROMK primary, Redox H2O2 prof)
CCc1nc(N2CCCCC2C(=O)O)c2oc3ccccc3c2n1 (configuration not stated)	none (no result: MT stabilize HCS, Redox H2O2 prof)
O=C(Nc1nnc(-c2ccc(Cl)cc2)o1)c1ccc(N2C(=O)CCC2=O)cc1	KCC2 mod 12
CCN(CC)P(=O)(Nc1ccc(C)cc1Br)c1ccc(N(C)C)cc1NC(=O)c1ccco1 (configuration not stated)	none (no result: ROMK primary)
Cc1c(/C=N\NC(=O)C2COc3ccccc3O2)c2ccccc2n1C (configuration not stated)	bCat nuc transl 58 (no result: ROMK primary)
O=C(c1cc(-c2cccs2)nc2ccccc12)N1CCN(c2ccccc2)CC1	MT stabilize HCS 19
CC1CC(=O)c2cnc(Nc3ccccc3)nc2C1 (configuration not stated)	none
Cn1cccc1/C=N/n1c(-c2ccc(C(C)(C)C)cc2)n[nH]c1=S	KCC2 mod 13 (no result: ROMK primary)
CCc1nnc(NC(=O)CCN(c2cc(C)cc(C)c2)S(=O)(=O)c2ccc(Cl)cc2)s1	MT stabilize HCS 19 (no result: ROMK primary)
CC(C)Oc1cccc(C(=O)NC(=S)N2CCN(c3ccc(C(F)(F)F)cc3[N+](=O)[O-])CC2)c1	KCC2 mod 17.6
O=C(NC(=S)N(Cc1ccccc1)Cc1ccccc1)c1ccccc1F	KCC2 mod 65 (no result: ROMK primary)
O=c1c2c(nc3c(-c4ccccc4)c[nH]n13)CCCC2	KCC2 mod 2.8 (no result: bCat nuc transl, ROMK primary)
CCOC(=O)c1cc2c(ccn2C)n1CC(=O)N1CCCC(C)C1 (configuration not stated)	none (no result: ROMK primary)
COc1ccc(NS(=O)(=O)c2cc(NC(=O)c3ccco3)ccc2N2CCCC2)cc1	MT stabilize HCS 15 (no result: ROMK primary)
COc1cc2c(cc1NC(=S)Nc1cccc(C(F)(F)F)c1)oc1ccccc12	none (no result: ROMK primary)
CC(C)CC(C(=O)OCC(=O)Nc1cccc(Cl)c1)N1C(=O)C2CC=CCC2C1=O (configuration not stated)	none (no result: ROMK primary)
COCCN(Cc1cc2cc(C)cc(C)c2nc1Cl)C(=O)Nc1ccccc1	MT stabilize HCS 34 (no result: KCC2 mod, ROMK primary)
Cc1ccc(Cl)cc1NC(=S)N1CCC(c2ccccc2)C1 (configuration not stated)	none (no result: ROMK primary)
Cc1nccn1-c1ccc(C=O)cc1	none
CC(/C=C/c1ccccc1F)=N\NC(=O)c1ccccc1	none
CN(C(=O)COC(=O)c1ccc2[nH]c3c(c2c1)CCCC3)C1CCS(=O)(=O)C1 (configuration not stated)	none
COc1cccc(C2NC(=S)NC(C)=C2C(=O)c2ccccc2)c1OC (configuration not stated)	MT stabilize HCS 24, bCat nuc transl 132
COc1cc2c(cc1NC(=S)Nc1cccc3ccccc13)oc1ccccc12	ROMK primary 1.4
CC(=O)Nc1ccc(C(=O)OCC(=O)Nc2c(F)cccc2F)cc1	none (no result: MT stabilize HCS, ROMK primary, Redox H2O2 prof)
COCCNC(=O)c1cccc(Nc2nc(-c3ccccc3)c3cc(Cl)ccc3n2)c1	none (no result: ROMK primary)
O=C(NC1=NCCS1)c1cccc(OC(F)F)c1	none
Cc1cccc(NC(=O)c2cccc(NS(=O)(=O)c3ccc(Cl)cc3)c2)c1	none (no result: ROMK primary)
Cc1cccc(NC(=S)NNC(=O)c2csc3c2CCC(C)C3)c1 (configuration not stated)	KCC2 mod 25
Clc1ccc(CSC2=NCCCN2)cc1Cl	none (no result: ROMK primary)
Fc1ccc(-c2nnsc2Sc2ccccn2)cc1	none
COc1ccc2nc(N3C(=O)/C(=C/c4ccccc4)NC3=S)sc2c1	KCC2 mod 76 (no result: ROMK primary)
CC(=O)O[C@]1(C(C)=O)CC[C@H]2[C@@H]3C[C@H](C)C4=CC(=O)CC[C@]4(C)[C@H]3CC[C@@]21C	none
Cc1ccc(CNC(=O)Cc2csc(Nc3nc(=S)[nH]c4ccccc34)n2)cc1	KCC2 mod 9.73 (no result: ROMK primary)
COc1ccc2[nH]c(C)cc(=O)c2c1	none (no result: ROMK primary)
CCNC(=O)/C(C#N)=C/c1c(N(Cc2ccccc2)Cc2ccccc2)nc2ccccn2c1=O	none (no result: ROMK primary)
CCc1ccccc1NC(=O)Cn1nnc(C(=O)NCc2cccs2)c1N	MT stabilize HCS 30
O=C(Nc1ccc(Cl)cc1)NC1CCCc2ccccc21 (configuration not stated)	MT stabilize HCS 30.0 (no result: bCat nuc transl, ROMK primary)
CSC(=S)N/N=C/c1ccc(N(C)C)cc1	KCC2 mod 61, ROMK primary 2.7
CCCCOC(=O)CSc1nc(N)c(C#N)c(-c2ccc(OCC)cc2)c1C#N	none (no result: ROMK primary)
CCOc1ccc(NS(=O)(=O)c2cc(NC(=O)c3cccc(C)c3)ccc2Cl)cc1	MT stabilize HCS 22.6 (no result: ROMK primary)
O=C(Nc1cccc(NC(=O)c2ccc(-c3ccc(Br)cc3)o2)c1)c1ccccc1	MT stabilize HCS 17.6
CCn1nc(C(=O)N2CCc3ccccc3C2)c2ccccc2c1=O	MT stabilize HCS 16 (no result: ROMK primary)
CCCC(=O)NC(c1ccc(OC)cc1)c1ccc2cccnc2c1O (configuration not stated)	MT stabilize HCS 8.7
COc1ccccc1C(=O)NC(=S)NNC(=O)c1sc2ccccc2c1Cl	KCC2 mod 34 (no result: ROMK primary)
COc1cccc(-c2nc(-c3ccccc3)nc(N3CCN(C)CC3)c2C#N)c1	MT stabilize HCS 19, bCat nuc transl 50
COc1ccc(COc2cc(-c3cccc(OC)c3)nc3ccc(NC(=O)c4ccc(N(C)C)cc4)cc23)cc1	MT stabilize HCS 19.8 (no result: bCat nuc transl)
COCCN(Cc1cc2ccc(C)c(C)c2nc1Cl)C(=O)N1CCOCC1	none
O=C(NC(=S)NCc1ccccc1)c1ccccc1F	KCC2 mod 15 (no result: ROMK primary)
Cn1ccnc1/C(=N\NC(=O)c1ccccc1)c1cccc([N+](=O)[O-])c1	none
C=C1C(=O)[C@@]23[C@H](O)C[C@@H]4C(C)(C)CC[C@H](O)[C@@]4(C)[C@@H]2CC[C@@H]1[C@H]3O	MT stabilize HCS 25 (no result: bCat nuc transl)
COCCn1c(=NC(=O)/C=C/c2ccccc2)sc2cc(NC(C)=O)ccc21	none (no result: ROMK primary)
COc1ccc(Nc2oc(-c3ccc(OC)cc3)nc2C#N)cc1	none (no result: MT stabilize HCS, Redox H2O2 prof)
Cc1cccc(-n2c(-c3csc(C(C)C)c3)n[nH]c2=S)c1	KCC2 mod 7.6
COc1ccc(/C=N/NC(=O)c2cccc(Br)c2)cc1Cn1cc(Cl)cn1	MT stabilize HCS 41 (no result: bCat nuc transl, ROMK primary)
COc1cc(/C=C2/SC(=S)NC2=O)ccc1OS(=O)(=O)c1ccc(C)cc1	KCC2 mod 80
